Reference: PMC4618649 (Pharmacology Research & Perspectives, 2015)
Like-named read-outs stand apart in the source and are kept apart here.

What was measured:
[1] = Phase 1 disposition study: excretion and mass balance; assay type: in vivo, human
Method in brief: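 Five healthy males received a single oral 100 mg dose containing ~100 μCi 14C-label. Urine and feces were collected to 216 h, and expired air at selected times to 48 h for 14CO2. Radioactivity was counted by liquid scintillation, either directly (urine, expired air) or after combustion (feces). Cumulative fraction of dose was summed over collection periods.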

CYP2C8 (rCYP2C8) = target: T1, CYP2C8 (rCYP2C8) (Homo sapiens, UniProt P10632); test: Substrate depletion by human recombinant CYP2C8; assay type: in vitro ADME; details: human, recombinant CYP2C8 Supersomes (insect cell microsomes)
T1 sequence (P10632 1-490): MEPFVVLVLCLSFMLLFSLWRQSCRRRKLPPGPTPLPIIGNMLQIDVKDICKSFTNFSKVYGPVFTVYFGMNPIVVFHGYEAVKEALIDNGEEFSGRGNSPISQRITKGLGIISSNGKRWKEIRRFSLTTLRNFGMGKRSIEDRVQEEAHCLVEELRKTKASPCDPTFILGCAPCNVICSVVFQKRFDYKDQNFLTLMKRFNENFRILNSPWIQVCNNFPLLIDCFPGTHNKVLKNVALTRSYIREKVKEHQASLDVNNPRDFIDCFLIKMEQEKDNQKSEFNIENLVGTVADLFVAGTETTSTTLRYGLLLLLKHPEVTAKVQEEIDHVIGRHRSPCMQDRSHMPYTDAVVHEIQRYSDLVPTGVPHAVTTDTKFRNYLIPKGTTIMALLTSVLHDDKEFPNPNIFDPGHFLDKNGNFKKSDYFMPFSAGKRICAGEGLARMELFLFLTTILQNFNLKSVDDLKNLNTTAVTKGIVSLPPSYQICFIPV
Method in brief: (§1)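 Human recombinant CYPs were insect-cell microsomes, with CYPb5 co-expressed if available, plus a no-CYP membrane control. Test compound (30 or 300 nmol/L) was incubated with matrix (0.25 mg/mL) and buffer. NADPH (1 mmol/L) started the reaction, and acetonitrile with internal standard stopped it after 5 or 30 min. CLint came from −kdep and the amount of rCYP, scaled to HLM by relative activity factor.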

rCYP2C8 = target: T2, rCYP2C8 (Homo sapiens, UniProt P10632); test: Substrate depletion by human recombinant CYP2C8; assay type: in vitro ADME; details: rCYP2C8
T2 sequence (P10632 1-490): T1 sequence (P10632 1-490)
Method in brief: as §1

[2] = Phase 1 DDI study with gemfibrozil in healthy subjects; assay type: in vivo, human; details: for Ratio of geometric LS means, AUC(0–τ), evacetrapib + gemfibrozil versus evacetrapib (90% CI) / Ratio of geometric LS means, Cmax, evacetrapib + gemfibrozil versus evacetrapib (90% CI): 130 mg QD, 600 mg gemfibrozil BID
CYP3A (rCYP3A4) = CYP3A (rCYP3A4) (Homo sapiens, UniProt P08684); test: Substrate depletion by human recombinant CYP3A4; assay type: in vitro ADME
Sequence of CYP3A (rCYP3A4) (P08684 whole entry): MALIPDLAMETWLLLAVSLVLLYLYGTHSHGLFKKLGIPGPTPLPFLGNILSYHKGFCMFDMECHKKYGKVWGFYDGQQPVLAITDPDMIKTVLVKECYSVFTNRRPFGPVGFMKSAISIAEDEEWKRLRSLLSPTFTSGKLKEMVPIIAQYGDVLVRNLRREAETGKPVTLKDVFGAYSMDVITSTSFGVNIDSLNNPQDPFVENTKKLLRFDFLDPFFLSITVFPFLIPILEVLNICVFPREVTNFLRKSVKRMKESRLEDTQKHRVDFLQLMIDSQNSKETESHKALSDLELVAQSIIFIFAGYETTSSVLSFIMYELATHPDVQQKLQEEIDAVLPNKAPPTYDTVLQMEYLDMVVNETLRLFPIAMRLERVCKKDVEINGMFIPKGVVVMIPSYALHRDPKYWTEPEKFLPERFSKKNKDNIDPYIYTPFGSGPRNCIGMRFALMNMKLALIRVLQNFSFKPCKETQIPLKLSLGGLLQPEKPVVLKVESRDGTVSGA
Method in brief: as §1

[3] = ref Mantlo and Escribano [2014]; Cannady 2013; cited from earlier work
[4] = test system: Human liver microsomes (HLMs); test: Substrate depletion in human liver microsomes; assay type: in vitro ADME; details: largest k calculated, used to approximate first-order conditions; HLMs 0.25 mg/mL
[5] = Substrate depletion in human liver microsomes; assay type: in vitro ADME; details: both, human, human liver microsomes
[6] = Phase 1 disposition study: metabolite radioprofiling in plasma and feces; assay type: in vivo, human; details: for Percent dose mean excreted in feces: single oral 100 mg 14C-evacetrapib
Method in brief: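 Samples came from five healthy males after a single oral 100 mg dose (~100 μCi 14C). Plasma, feces and urine were extracted, dried and reconstituted in DMSO/acetonitrile/10 mmol/L ammonium acetate (1:3:3). Metabolites were separated by HPLC, and fractions were counted to build radiochromatograms. Structures were identified by LC/MS and LC/MS/MS (ion trap, plus Orbitrap accurate mass) in positive ion mode.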

[7] = ref Mantlo and Escribano [2014]; Cannady 2013; cited from earlier work; remark: listed apart in the source
[8] = Phase 1 DDI study with ketoconazole in healthy subjects; assay type: in vivo, human; details: for Ratio of geometric LS means, AUC(0–∞), evacetrapib + ketoconazole versus evacetrapib (90% CI) / Ratio of geometric LS means, Cmax, evacetrapib + ketoconazole versus evacetrapib (90% CI): 100 mg evacetrapib, 400 mg ketoconazole daily; for CL/F: geometric mean (% CV)
Method in brief: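 Twelve fasted healthy adults of both sexes (18–65 y, BMI 18–32 kg/m2) took part in a fixed-sequence study. Period 1 was a single oral 100 mg of test compound, sampled predose to 168 h. After a ≥14-day washout, Period 2 was ketoconazole 400 mg daily for 14 days with 100 mg test compound on Day 5, sampled for 240 h. Plasma LC/MS/MS range was 1–1000 ng/mL. Analysis was noncompartmental, with log ANOVA (treatment fixed, subject random) and 90% CIs; tmax was compared by Wilcoxon test. Adverse events were recorded.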

[9] = patients with dyslipidemia, alone or with statins; ref Nicholls et al. [2011]; cited from earlier work
[10] = assay type: in vivo, human; details: for % AUC(tlast–∞): geometric mean (range)
Method in brief: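 Five healthy males received a single oral 100 mg dose containing ~100 μCi 14C-label, with blood sampled to 192 h. Plasma parent was measured by LC/MS/MS (range 1–1000 ng/mL). Total radioactivity was counted by liquid scintillation, directly in plasma and after combustion for whole blood. Parameters were derived noncompartmentally. Adverse events were recorded.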

[11] = both, human, plasma, oral, 130 mg
[12] = both, human, plasma, oral, 100 mg
[13] = both, human, plasma, oral, 400 mg
[14] = male, human, plasma, oral, 100 mg

Cc1cc(C)c2c(c1)[C@@H](N(Cc1cc(C(F)(F)F)cc(C(F)(F)F)c1)c1nnn(C)n1)CCCN2C[C@H]1CC[C@H](C(=O)O)CC1 [evacetrapib]
dose excreted in feces ([1]; mean (±SD), up to 216 h): 93.1 % of the dose
dose excreted in urine ([1]; mean (±SD), up to 216 h): 2.30 % of the dose
levels of radioactivity in expired air ([1]; samples up to 48 h): negligible
microsomal CLint (CYP2C8 (rCYP2C8)): 19.9 µL/min/mg
CLint (rCYP2C8): 0.712 μL × min^−1 × pmol CYP^−1
−kdep (rCYP2C8): 0.000707 s⁻¹
Ratio of geometric LS means, AUC(0–τ), evacetrapib + gemfibrozil versus evacetrapib (90% CI) [2]: 0.996
Ratio of geometric LS means, Cmax, evacetrapib + gemfibrozil versus evacetrapib (90% CI) [2]: 1.02
Ratio of geometric LS means, AUC(0–τ), evacetrapib + gemfibrozil versus evacetrapib (90% CI) ([2]; listed as Evacetrapib): 0.996 (0.922, 1.08)
Ratio of geometric LS means, Cmax, evacetrapib + gemfibrozil versus evacetrapib (90% CI) ([2]; listed as Evacetrapib): 1.02 (0.933, 1.11)
AEs considered to be related to the study drug ([2]; 5 of 24 subjects who received evacetrapib alone and/or with gemfibrozil): 10
Tmax ([2]; both, human, plasma, oral): 3 h
AUC [2, 11]: 11300 ng·h/mL
Cmax [2, 11]: 1270 ng/mL
Tmax [2, 11]: 4 h
severity of all AEs ([2]; human, in vivo): mild
AEs reported ([2]; whole study, reported by 12 subjects): 28
difference in median tmax between treatments ([2]; with versus without gemfibrozil): no significant difference
microsomal CLint (CYP3A (rCYP3A4); human, recombinant CYP3A4 Supersomes (insect cell microsomes)): 186 µL/min/mg
CLint (CYP3A (rCYP3A4); rCYP3A4 representing CYP3A): 4.257 μL × min^−1 × pmol CYP^−1
−kdep (CYP3A (rCYP3A4); rCYP3A4 representing CYP3A): 0.002608 s⁻¹
protein binding [3]: high
substrate depletion rate constant k in HLMs [4]: 0.0345 min⁻¹
microsomal CLint [5]: 138 µL/min/mg
radioactive peaks in plasma ([6]; 24-h plasma samples, detected in only 3 subjects): only quantifiable radioactive peak
dose eliminated via CYP-mediated (oxidative) metabolism ([6]; from fecal metabolites): Approximately 70%
Dose eliminated in the select feces through 192 h postdose ([6]; percent dose mean): 89.86%
Percent dose mean excreted in feces [6]: 17 % of the dose
Percent dose mean excreted in feces ([6]; listed as Evacetrapib): 16.80 % of the dose
fraction of evacetrapib eliminated by CYPs ([6]; used in the static model): ~1 For determinations of fm, CYP3A4-mediated metabolism was considered to represent total CPY3A-mediated metabolism AUCi/AUC = 1/(1-fmCYP3A × fraction of evacetrapib eliminated by CYPs) where the fraction of evacetrapib eliminated by CYPs is approximately 0.7.
drug solubility [7]: poor
Ratio of geometric LS means, AUC(0–∞), evacetrapib + ketoconazole versus evacetrapib (90% CI) [8]: 2.37
Ratio of geometric LS means, Cmax, evacetrapib + ketoconazole versus evacetrapib (90% CI) [8]: 1.94
Ratio of geometric LS means, AUC(0–∞), evacetrapib + ketoconazole versus evacetrapib (90% CI) ([8]; listed as Evacetrapib): 2.37 (1.77, 3.18)
Ratio of geometric LS means, Cmax, evacetrapib + ketoconazole versus evacetrapib (90% CI) ([8]; listed as Evacetrapib): 1.94 (1.39, 2.72)
AUC(0-inf) [8, 12]: 5260 ng·h/mL
Cmax [8, 12]: 332 ng/mL
Tmax [8, 12]: 3 h
Vd/F [8, 12]: 861 L
Tmax [8, 13]: 3 h
Vd/F [8, 13]: 592 L
half-life [8, 13]: 63.2 h
TEAEs considered mild ([8]; evacetrapib alone or in combination with ketoconazole): 16
TEAEs reported ([8]; evacetrapib alone or in combination with ketoconazole, reported by 5 subjects): 18
CL/F ([8]; evacetrapib alone): 19.0 (51) L/h
CL/F ([8]; with 400 mg ketoconazole): 8.24 (57) L/h
difference in median tmax between treatments ([8]; with versus without ketoconazole): no difference
HDL-C levels [9]: increased
LDL-C levels [9]: decreased
changes in blood pressure, aldosterone, cortisol, or electrolytes [9]: without producing substantial changes
Average (%) of total radioactivity attributed to evacetrapib ([10]; based on AUC(0–36), plasma): 66%
Average (%) of total radioactivity attributed to evacetrapib ([10]; based on AUC(0–∞), plasma): 52%
Average (%) of total radioactivity attributed to evacetrapib ([10]; based on Cmax, plasma): 82%
% AUC(tlast–∞) ([10]; blood total radioactivity, N = 4): 21 (18–24) ^2%
association of evacetrapib-related material with red blood cells ([10]; from blood-to-plasma radioactivity ratios and hematocrit): negligible
AUC(0-t) [10, 14]: 6250 ng·h/mL
Cmax [10, 14]: 777 ng/mL
Vd/F [10, 14]: 564 L
half-life [10, 14]: 32.3 h
AUC(0-inf) ([10]; male, human, plasma, po, 100 mg): 8250 ng·h/mL
CL/F ([10]; plasma evacetrapib, geometric mean (CV)): 12.1 (20) L/h
% AUC(tlast–∞) ([10]; plasma evacetrapib): 1 (0–4) %
% AUC(tlast–∞) ([10]; plasma total radioactivity): 19 (13–26) %
treatment-emergent adverse events (TEAEs) reported ([10]; reported by 2 of 5 subjects, single 100-mg dose): 5
AEs related to evacetrapib as judged by the investigator ([10]; single 100-mg dose): Three
severity of all AEs ([10]; single 100-mg dose): mild

CC(=O)N1CCN(c2ccc(OCC3COC(Cn4ccnc4)(c4ccc(Cl)cc4Cl)O3)cc2)CC1 (stereo not shown) [ketoconazole, reference compound]
TEAEs considered moderate ([8]; reported by subjects who received ketoconazole alone): 2
